Assay results from ChEMBL document CHEMBL6115033, “Discovery of a Pyrazolopyridinone-Based MYC Inhibitor That Selectively Engages Intracellular c-MYC and Disrupts MYC-MAX Heterodimerization” (J Med Chem, 2025).
Active and inactive are the calls of the source. The rule behind the calls is not given here.

How the values were obtained:
P493-6 [1] = experiment: Downregulation of E2F1 mRNA expression in human P493-6 cells at 25 uM incubated for 12 hrs by qRT-PCR analysis; format: functional, cell-based
Method in brief: (§1)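 Cells (500,000/well) were cultured with or without 25 µM for the indicated time. Total RNA was extracted with TRIzol and reverse-transcribed. qPCR used SYBR green with target-gene primers, reported as ΔΔCT.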

MDA-MB-468 [2] = experiment: Downregulation of CDC25A mRNA expression in human MDA-MB-468 cells at 25 uM incubated at 48 hrs by qRT-PCR analysis; format: functional, cell-based; method in brief: as §1
P493-6 [3] = experiment: Downregulation of MYC level in human P493-6 cells measured at 20 to 60 mins by Western blot analysis; format: functional, cell-based; conditions: time 20-60 min
Method in brief: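 Cells were pretreated with 25 µM or DMSO for 3 h, then given 50 µg/mL cycloheximide for the indicated times. MYC was measured by western blot, and half-life came from a one-phase exponential decay fit.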

[4] = Induction of apoptosis in human P493-6 cells assessed as late apoptotic cells at 25 uM incubated for 24 hrs by Annexin V/PI staining based flow cytometry analysis (reference value: 6.52 %); format: functional
P493-6 [5] = experiment: Induction of apoptosis in human P493-6 cells assessed as effect on caspase-3 level at 50 uM incubated for 24 hrs
[6] = Induction of apoptosis in human P493-6 cells assessed as necrotic cells at 25 uM incubated for 24 hrs by Annexin V/PI staining based flow cytometry analysis (reference value: 0.11 %); format: functional
[7] = target: Myc proto-oncogene protein (Homo sapiens) (UniProt P01106); experiment: Binding affinity to MYC in human P493-6 cells assessed as thermal stabilization by measuring melting temperature at 25 uM measured for 2 hrs by CETSA analysis (reference value: 42 degreeC)
[8] = Antiproliferative activity against human P493-6 cells expressing MYC assessed as inhibition of cell proliferation incubated for 96 hrs by cell titer glo assay; format: functional, cell-based; conditions: P493-6, 96 h
Method in brief: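 P493-6 cells (3000/well, RPMI) were seeded overnight at 37 °C, then given compounds at final 0.14–100 µM for 96 h. MYC-off cells were pretreated with 0.1 µg/mL tetracycline for 72 h. Read-out was CellTiter-Glo luminescence after equilibration to room temperature. IC50 was determined in high-MYC and MYC-off cells.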

P493-6 [9] = experiment: Antiproliferative activity against human P493-6 cells expressing MYC assessed as inhibition of cell proliferation at 25 uM incubated for 96 hrs by cell titer glo assay; format: functional, cell-based
Method in brief: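 P493-6 cells, either untreated (high MYC) or MYC-off after 0.1 µg/mL tetracycline for 72 h, were exposed to 25 µM for 96 h. Read-out was % survival by CellTiter-Glo luminescence. Mean ± SD, n = 6, unpaired t-test.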

[10] = Induction of apoptosis in human P493-6 cells assessed as viable cells at 25 uM incubated for 24 hrs by Annexin V/PI staining based flow cytometry analysis (reference value: 90.8%); format: functional; conditions: read-out: Activity
MCF7 = experiment: Induction of apoptosis in human MCF7 cells cultured as 3D spheroids assessed as inhibition of cell growth incubated for 5 days; format: functional, cell-based; conditions: time 5.0 day
Method in brief: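 Cells plated at 4000 per well in low-attachment 24-well plates and grown in Mammocult medium for 48 h to form mammospheres. Spheres then exposed to 25 uM compound for 5 days, with untreated control wells. Read-out was imaging of the mammospheres formed.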

[11] = target: c-Myc/c-Max (Homo sapiens) (UniProt P01106+P61244); experiment: Disruption of MYC-MAX interaction in human P493-6 cells assessed as reduction in myc level at 25 uM; format: cell-based
MDA-MB-468 [12] = experiment: Downregulation of CCNA2 mRNA expression in human MDA-MB-468 cells at 25 uM incubated at 48 hrs by qRT-PCR analysis; format: functional, cell-based; method in brief: as §1
P493-6 [13] = experiment: Induction of apoptosis in human P493-6 cells assessed as effect on PARP level at 50 uM incubated for 24 hrs
MDA-MB-468 [14] = experiment: Downregulation of E2F1 mRNA expression in human MDA-MB-468 cells at 25 uM incubated for 12 hrs by qRT-PCR analysis; format: functional, cell-based; method in brief: as §1
P493-6 [15] = experiment: Downregulation of CDC25A mRNA expression in human P493-6 cells at 25 uM incubated for 12 hrs by qRT-PCR analysis; format: functional, cell-based; method in brief: as §1
[16] = Induction of apoptosis in human P493-6 cells assessed as early apoptotic cells at 25 uM incubated for 24 hrs by Annexin V/PI staining based flow cytometry analysis (reference value: 2.52 %); format: functional
MDA-MB-468 [17] = experiment: Induction of apoptosis in human MDA-MB-468 cells assessed as effect on cleaved PARP level at 50 uM incubated for 24 hrs
MDA-MB-468 [18] = experiment: Downregulation of E2F2 mRNA expression in human MDA-MB-468 cells at 25 uM incubated for 12 hrs by qRT-PCR analysis; format: functional, cell-based; method in brief: as §1
[19] = Induction of apoptosis in human P493-6 cells assessed as early apoptotic cells at 50 uM incubated for 24 hrs by Annexin V/PI staining based flow cytometry analysis (reference value: 2.52 %); format: functional
MDA-MB-468 [20] = experiment: Downregulation of MYC level in human MDA-MB-468 cells at 25 uM by Western blot analysis; format: functional, cell-based; conditions: time 9-24 hrs
Method in brief: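 MDA-MB-468 cells were exposed to 25 µM over a time course of up to 24 h. MYC and FBXW7 were read by western blot.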

P493-6 [21] = experiment: Downregulation of MYC level in human P493-6 cells incubated for 24 hrs by Western blot analysis; format: functional, cell-based; conditions: dose <= 50.0 µM
Method in brief: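 Cells (300,000/well) were plated 24 h, then exposed to graded concentrations or DMSO for 24 h. Laemmli lysates were run on 4–20% SDS-PAGE and immunoblotted for MYC. Levels were normalized to actin. Mean ± SD, n = 2, one-way ANOVA with Dunnett.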

MDA-MB-468 [22] = experiment: Antitumor activity against human MDA-MB-468 cells xenografted in mouse assessed as upregulation of caspase-3 expression at 10 mg/kg, sc measured at 14 to 26 days by IHC analysis; conditions: time 14-26 day
MDA-MB-468 [23] = experiment: Antitumor activity against human MDA-MB-468 cells xenografted in mouse assessed as reduction in Ki67 expression at 10 mg/kg, sc measured at 14 to 26 days by IHC analysis; conditions: time 14-26 day
MDA-MB-468 [24] = experiment: Downregulation of CDK1 mRNA expression in human MDA-MB-468 cells at 25 uM incubated at 48 hrs by qRT-PCR analysis; format: functional, cell-based; method in brief: as §1
P493-6 [25] = experiment: Downregulation of CDC25C mRNA expression in human P493-6 cells at 25 uM incubated for 12 hrs by qRT-PCR analysis; format: functional, cell-based; method in brief: as §1
MDA-MB-468 [26] = experiment: Downregulation of CDC25C mRNA expression in human MDA-MB-468 cells at 25 uM incubated for 12 hrs by qRT-PCR analysis; format: functional, cell-based; method in brief: as §1

Chain of c-Myc/c-Max (Homo sapiens) (P01106 whole entry): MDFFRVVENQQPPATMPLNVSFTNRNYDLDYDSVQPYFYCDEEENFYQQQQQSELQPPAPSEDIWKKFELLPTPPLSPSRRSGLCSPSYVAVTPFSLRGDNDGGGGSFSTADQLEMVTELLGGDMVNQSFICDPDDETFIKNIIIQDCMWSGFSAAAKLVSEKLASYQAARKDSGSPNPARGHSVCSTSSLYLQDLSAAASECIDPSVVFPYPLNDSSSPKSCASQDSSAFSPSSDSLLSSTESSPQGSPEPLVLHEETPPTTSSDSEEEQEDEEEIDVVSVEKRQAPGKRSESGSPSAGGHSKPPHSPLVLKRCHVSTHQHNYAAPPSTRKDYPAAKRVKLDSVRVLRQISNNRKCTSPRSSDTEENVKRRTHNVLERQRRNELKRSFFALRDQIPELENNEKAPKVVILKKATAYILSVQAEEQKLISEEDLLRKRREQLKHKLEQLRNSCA
Chain of c-Myc/c-Max (Homo sapiens) (P61244 2-160 partner limits assumed): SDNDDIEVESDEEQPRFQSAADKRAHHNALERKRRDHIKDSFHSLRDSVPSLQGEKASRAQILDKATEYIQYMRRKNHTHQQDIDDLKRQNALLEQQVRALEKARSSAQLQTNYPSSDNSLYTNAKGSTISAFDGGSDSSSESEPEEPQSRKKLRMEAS
Chain of Myc proto-oncogene protein (Homo sapiens) (P01106 whole entry): as the sequence (P01106 whole entry) above

For `N#Cc1cc2c(-c3ccc(Cl)cc3)nn(-c3ccccc3)c2[nH]c1=O`, the Activity (P493-6 [1]) was “Active”, the Activity (MDA-MB-468 [2]) was “Active” and the Activity (P493-6 [3]) was “Active”. The Activity [4] was 11.3%, the Activity (P493-6 [5]) was “Active” and the Activity [6] was 0.095%. The Tm [7] was 38 °C, the IC50 [8] was 15.2 µM and the Activity (P493-6 [9]) was “Active”. The viability at 25 µM [10] was 85.5%, the Activity (MCF7) was “Active” and the Activity [11] was “Active”. The Activity (MDA-MB-468 [12]) was “Active”, the Activity (P493-6 [13]) was “Active” and the Activity (MDA-MB-468 [14]) was “Active”. For the same molecule, the Activity (P493-6 [15]) was “Active”, the Activity [16] was 3.1% and the Activity (MDA-MB-468 [17]) was “Active”. For the same molecule, the Activity (MDA-MB-468 [18]) was “Active”, the Activity [19] was 5.11% and the Activity (MDA-MB-468 [20]) was “Time-dependent-effect”. For the same molecule, the Activity (P493-6 [21]) was “Dose-dependent-effect”, the Activity (MDA-MB-468 [22]) was “Active” and the Activity (MDA-MB-468 [23]) was “Active”. The Activity (MDA-MB-468 [24]) was “Active”, the Activity (P493-6 [25]) was “Active” and the Activity (MDA-MB-468 [26]) was “Active”.
